{"source": "ChEMBL document CHEMBL1154958", "about": "“Novel molecular hybrids of cinnamic acids and guanylhydrazones as potential antitubercular agents” (Bioorg Med Chem Lett, 2010)", "key": {"[1]": {"system": "Mycobacterium tuberculosis", "assay": "Antituberculosis activity against Mycobacterium tuberculosis H37Rv after 7 days by resazurin microtiter assay", "assay_type": "functional", "conditions": "168 h", "how_it_was_run": "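H37Rv suspension seeded at 10⁵ cells/well in Middlebrook 7H9 broth. Compounds were serially diluted on the plate, and controls got matching DMSO. Plates were incubated at 37 °C for 7 days, then fresh 0.02% resazurin was added and plates incubated a further 48 h. MIC was the lowest concentration giving complete inhibition, read visually by colour.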"}, "[2]": {"assay": "Cytotoxicity against african green monkey Vero C1008 cells assessed as cell viability at 1000 ug/ml after 72 hrs by MTT assay", "assay_type": "cell-based", "conditions": "chlorocebus sabaeus, read-out: Activity"}, "[3]": {"assay": "Cytotoxicity against african green monkey Vero C1008 cells assessed as cell viability at 62.5 ug/ml after 72 hrs by MTT assay", "assay_type": "cell-based", "conditions": "chlorocebus sabaeus, read-out: Activity"}, "[4]": {"assay": "Cytotoxicity against african green monkey Vero C1008 cells assessed as cell viability at 2000 ug/ml after 72 hrs by MTT assay", "assay_type": "cell-based", "conditions": "chlorocebus sabaeus, read-out: Activity"}, "[5]": {"assay": "Cytotoxicity against african green monkey Vero C1008 cells assessed as cell viability at 125 ug/ml after 72 hrs by MTT assay", "assay_type": "cell-based", "conditions": "chlorocebus sabaeus, read-out: Activity"}, "[6]": {"assay": "Cytotoxicity against african green monkey Vero C1008 cells assessed as cell viability at 31.25 ug/ml after 72 hrs by MTT assay", "assay_type": "cell-based", "conditions": "chlorocebus sabaeus, read-out: Activity"}, "[7]": {"assay": "Cytotoxicity against african green monkey Vero C1008 cells after 72 hrs by MTT assay", "assay_type": "cell-based", "conditions": "chlorocebus sabaeus"}}}
{"smiles": "N=C(N)N/N=C/c1ccc(O)cc1", "values": [{"measurement": "MIC", "setting": "[1]", "value": 1120, "unit": "µM"}]}
{"smiles": "NNC(=O)c1ccncc1", "note": "[ISONIAZID]", "values": [{"measurement": "MIC", "setting": "[1]", "value": 1.8, "unit": "µM"}, {"measurement": "viability at 72 h, 1000 ug/ml", "setting": "[2]", "value": 31.7, "unit": "%"}, {"measurement": "viability at 72 h, 62.5 ug/ml", "setting": "[3]", "value": 98.5, "unit": "%"}, {"measurement": "viability at 72 h, 2000 ug/ml", "setting": "[4]", "value": 23.1, "unit": "%"}, {"measurement": "viability at 72 h, 125 ug/ml", "setting": "[5]", "value": 95.5, "unit": "%"}, {"measurement": "viability at 72 h, 31.25 ug/ml", "setting": "[6]", "value": 99.3, "unit": "%"}, {"measurement": "CC50 at 72 h", "setting": "[7]", "value": 5.83, "unit": "mM"}]}
{"smiles": "O=C(O)/C=C/c1ccccc1", "note": "[CINNAMIC ACID]", "values": [{"measurement": "MIC", "setting": "[1]", "value": 675, "unit": "µM"}]}
{"smiles": "O=C(/C=C/c1ccccc1)Oc1ccccc1", "note": "[PHENYL CINNAMATE]", "values": [{"measurement": "MIC", "setting": "[1]", "value": 502, "unit": "µM"}]}
